Test results taken from publication PMC6689761 (International Journal of Nanomedicine, 2019).
Read-outs that look alike come from different tables or passages of the source.

Assays:
Aqueous solubility = assay type: physicochemical; details: water, 24 hrs, room temperature
Procedure, shortened: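 Excess drug mixed in water 24 hrs at room temperature, spun 20,000× g for 10 mins. Supernatant quantified by reversed-phase UPLC on C18 at 1.0 mL/min. Parent run in 95% 20 mM ammonium acetate/5% ACN, pH 3.9, detected at 272 nm. Prodrug run in 90% methanol/10% water, detected at 280 nm. Peak areas compared with 0.05–50 µg/mL standards in methanol.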

[1] = tested on: human monocyte-derived macrophages (MDMs); assay: MTT cytotoxicity assay in MDMs; assay type: cell-based; details: up to 100 µM, 4 days of exposure
Procedure, shortened: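 Monocytes plated at 80,000 cells/well and differentiated to macrophages. Exposed to 10–400 µM test compound or nanoformulation for 4 days. Washed, then MTT (5 mg/mL) added for 45 mins at 37°C. Formazan dissolved in DMSO and absorbance read at 490 nm. Values normalised to untreated cells; at least three biological replicates.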

[2] = PK and biodistribution in rats after IM injection; assay type: in vivo, Sprague-Dawley rats; details: rat
[3] = assay type: in vivo, Sprague-Dawley rats; details: rat, IM
Procedure, shortened: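 Male Sprague-Dawley rats dosed IM (caudal thigh) at 45, 75 or 100 mg/kg FTC-equivalents. Cells from fresh blood, spleen and lymph nodes isolated, stored in 70% methanol and counted. Triphosphate separated from mono- and diphosphates on QMA cartridges, then dephosphorylated with type XA sweet potato acid phosphatase. Isotope-labelled lamivudine internal standard added after incubation (final 0.5 ng/mL). Mean±SEM, n=3–5.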

HIV-1ADA [4] = assay: EC50 by HIV-1 RT activity in MDMs; assay type: cell-based; details: HIV-1ADA MOI 0.1, HIV-1 RT activity
Procedure, shortened: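 Human MDMs pretreated 1 hr with 0.01–1000 nM test compound, then exposed to HIV-1ADA at MOI 0.1 for 4 hrs. RT activity measured in collected media. EC50 taken as 50% inhibitory concentration from nonlinear-regression concentration–response fits.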

HIV-1ADA [5] = assay: Antiretroviral efficacy in drug-preloaded MDMs; assay type: cell-based
Procedure, shortened: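 Human monocytes from HIV- and hepatitis-seronegative donors, elutriated and differentiated to MDMs. Cells exposed to 100 µM test drug or nanoformulation for 8 hrs, PBS-washed, then challenged with HIV-1ADA (MOI 0.1) for 18 hrs at times from 0 hr to 15 days after loading. Cultured 10 more days, medium changed every other day. Day-10 medium RT activity and p24 immunocytochemistry on 4% paraformaldehyde-fixed cells; uninfected and infected controls.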

[6] = reported value, no reference given; cited from earlier work
[7] = tested on: human monocyte-derived macrophages (MDMs); assay: Nanoparticle macrophage uptake and retention; assay type: cell-based; details: 100 µM

**Q.** With 2`-deoxy-5-fluoro-3`thiacytidine [FTC] as the substance, how does the aqueous solubility (Aqueous solubility) read?
**A.** 134 mg/mL

**Q.** And the “MDM viability (MTT)” value [1]?
**A.** did not affect MDM viability

**Q.** What about the FTC plasma level ([2]; 45 mg/kg FTC-equivalents, day 1) of the same substance?
**A.** 25 ng/mL

**Q.** And the “FTC level in liver” value ([2]; 45 mg/kg, day 7)?
**A.** 2.6 ng/g

**Q.** And the “FTC level in lymph nodes” value ([2]; 45 mg/kg, day 7)?
**A.** 17 ng/g

**Q.** And the “FTC level in spleen” value ([2]; 45 mg/kg, day 7)?
**A.** 0 ng/g

**Q.** What about the FTC plasma level ([2]; 45 mg/kg, day 7) of the same substance?
**A.** 0 ng/mL

**Q.** What about the FTC plasma level ([2]; 75 mg/kg FTC-equivalents, day 1) of the same substance?
**A.** 34 ng/mL

**Q.** What about the “FTC level in liver” value ([2]; 75 mg/kg, day 7) of the same substance?
**A.** 14 ng/g

**Q.** What about the “FTC level in lymph nodes” value ([2]; 75 mg/kg, day 7) of the same substance?
**A.** 6 ng/g

**Q.** What about the “FTC level in spleen” value ([2]; 75 mg/kg, day 7) of the same substance?
**A.** 1.6 ng/g

**Q.** What about the FTC plasma level ([2]; 75 mg/kg, day 7) of the same substance?
**A.** 3 ng/mL

**Q.** What about the FTC plasma level ([2]; 100 mg/kg FTC-equivalents, day 1) of the same substance?
**A.** 52 ng/mL

**Q.** And the “FTC level in liver” value ([2]; 100 mg/kg, day 7)?
**A.** 0.6 ng/g

**Q.** What about the “FTC level in lymph nodes” value ([2]; 100 mg/kg, day 7) of the same substance?
**A.** 8 ng/g

**Q.** And the “FTC level in spleen” value ([2]; 100 mg/kg, day 7)?
**A.** 6 ng/g

**Q.** What about the FTC plasma level ([2]; 100 mg/kg, day 7) of the same substance?
**A.** 1.4 ng/mL

**Q.** And the “FTC plasma levels compared to NMFTC treatment” value ([2]; 2 hrs)?
**A.** several fold higher

**Q.** And the “FTC-TP level in PBMCs” value ([3]; 45 mg/kg, day 1)?
**A.** 100 fmol/10^6 cells

**Q.** And the “FTC-TP level in PBMCs” value ([3]; 45 mg/kg, day 7)?
**A.** 6 fmol/10^6 cells

**Q.** What about the “FTC-TP level in PBMCs” value ([3]; 75 mg/kg, day 1) of the same substance?
**A.** 133 fmol/10^6 cells

**Q.** What about the “FTC-TP level in PBMCs” value ([3]; 75 mg/kg, day 7) of the same substance?
**A.** 7 fmol/10^6 cells

**Q.** And the “FTC-TP level in PBMCs” value ([3]; 100 mg/kg, day 1)?
**A.** 163 fmol/10^6 cells

**Q.** And the “FTC-TP level in PBMCs” value ([3]; 100 mg/kg, day 7)?
**A.** 8 fmol/10^6 cells

**Q.** What about the “fold higher PBMC FTC-TP levels compared to NMFTC treatment” value ([3]; 2 hrs) of the same substance?
**A.** 2–3 fold

**Q.** What about the “FTC-TP levels in lymph node cells” value ([3]; day 1, across doses) of the same substance?
**A.** 4–7 fmol/10^6 cells

**Q.** What about the “FTC-TP levels in spleen” value ([3]; day 1, across doses) of the same substance?
**A.** 6–13 fmol/10^6 cells

**Q.** And the “FTC-TP levels in lymph node cells” value ([3]; day 7, regardless of dose)?
**A.** 1–2 fmol/10^6 cells

**Q.** What about the “FTC-TP levels in spleen” value ([3]; day 7, regardless of dose) of the same substance?
**A.** 2–3 fmol/10^6 cells

**Q.** What about the EC50 (HIV-1ADA [4]) of the same substance?
**A.** 79 nM

**Q.** And the “inhibition of viral RT activity” value (HIV-1ADA [5]; MDMs preloaded 100 µM 8 hrs, challenge at 24 hrs)?
**A.** 30%

**Q.** What about the “HIV-1 p24 antigen staining” value (HIV-1ADA [5]; by 12 hrs following treatment) of the same substance?
**A.** HIV-1 p24+ cells were observed

**Q.** And the “HIV-1 p24 antigen staining” value (HIV-1ADA [5]; by day 1)?
**A.** no effect

**Q.** And the “HIV-1 RT activity in pre-exposed MDMs” value (HIV-1ADA [5]; challenge beyond day 1)?
**A.** did not have effect

**Q.** And the IC90 [6]?
**A.** 0.014 µg/mL

**Q.** And the “reported 50% inhibitory concentration (IC50)” value [6]?
**A.** 0.008 µg/mL

**Q.** And the “highest intracellular FTC-TP concentration” value ([7]; after 8 hrs)?
**A.** 10 pmol/10^6 cells

**Q.** And the intracellular drug levels ([7]; uptake over 24 hrs)?
**A.** minimal detectable intracellular drug levels
